# Reference: ChEMBL document CHEMBL4330127, “Discovery of Novel Pyruvate Dehydrogenase Kinase 4 Inhibitors for Potential Oral Treatment of Metabolic Diseases” (J Med Chem, 2019)
# pIC50: −log10 of the molar value. Active and inactive are the calls of the source. The rule behind the calls is not given here.
# Assays:
# HCT-116 [1] = assay: Induction of apoptosis in human HCT116 cells assessed as decrease in Bcl-XL expression at 10 to 50 uM after 24 hrs by Western blot analysis; format: functional, cell-based
# In short: (§1)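 HCT116 and RKO cells given a range of compound doses for 24 h; lysates probed by Western blot for apoptosis-related proteins (p53, BAX, BCLxL).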
# HCT-116 [2] = assay: Cell cycle arrest in human HCT116 cells assessed as accumulation at G2/M phase at 10 uM after 24 hrs propidium iodide staining based flow cytometry (reference value: 22.2%); format: functional
# In short: (§2)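 HCT116 and RKO cells were treated with compound alone or with oxaliplatin for 24 h before harvest. Cells were stained with propidium iodide, and DNA content was analysed by flow cytometry. Cell-cycle phase populations, including sub-G1, are given as percentages.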
# RKO [3] = assay: Cell cycle arrest in human RKO cells assessed as accumulation at S phase at 25 uM after 24 hrs propidium iodide staining based flow cytometry (reference value: 19.2%); format: functional
# RKO [4] = assay: Cell cycle arrest in human RKO cells assessed as accumulation at S phase at 50 uM after 24 hrs propidium iodide staining based flow cytometry (reference value: 19.2%); format: functional
# CYP3A = CYP3A (Homo sapiens, UniProt P08684+P20815+P24462+Q9HB55); assay: Inhibition of CYP3A in human liver microsomes assessed as reduction in midazolam 1'-hydroxylation by tandem mass spectrometry analysis; format: ADME; conditions: probe midazolam (1'-hydroxylation)
# In short: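 Pooled human liver microsomes; test compound at final 0–50 μM in a cocktail incubation with probe substrates: midazolam 1′-hydroxylation (CYP3A), SN-38 glucuronidation (UGT1A1), trifluoperazine N-glucuronidation (UGT1A4), mycophenolic acid glucuronidation (UGT1A9), naloxone 3-glucuronidation (UGT2B7). Metabolites measured by tandem MS; IC50 determined; duplicate.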
# RKO [5] = assay: Cell cycle arrest in human RKO cells assessed as accumulation at S phase at 10 uM after 24 hrs propidium iodide staining based flow cytometry (reference value: 19.2%); format: functional
# HCT-116 [6] = assay: Induction of apoptosis in human HCT116 cells assessed as early apoptotic cells at 25 uM after 24 hrs by Annexin V/propidium iodide staining based flow cytometry (reference value: 4.36%); format: functional
# HCT-116 [7] = assay: Cell cycle arrest in human HCT116 cells assessed as accumulation at S phase at 10 uM after 24 hrs propidium iodide staining based flow cytometry (reference value: 18%); format: functional; in short: as §2
# HCT-116 [8] = assay: Induction of apoptosis in human HCT116 cells assessed as late apoptotic cells at 25 uM after 24 hrs in presence of oxaliplatin by Annexin V/propidium iodide staining based flow cytometry (reference value: 14.2%); format: functional
# RKO [9] = assay: Antiproliferative activity against human RKO cells up to 50 uM up to 72 hrs by CCK8 assay; format: functional, cell-based
# In short: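 HCT116 and RKO cells were treated with compound alone or with oxaliplatin and grown for 0–72 h. Viability was read by CCK-8 colorimetry at 450 nm.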
# HCT-116 [10] = assay: Induction of apoptosis in human HCT116 cells assessed as live cells at 25 uM after 24 hrs in presence of oxaliplatin by Annexin V/propidium iodide staining based flow cytometry (reference value: 57.3%); format: functional
# RKO [11] = assay: Cell cycle arrest in human RKO cells assessed as accumulation at G2/M phase at 10 uM after 24 hrs propidium iodide staining based flow cytometry (reference value: 23.3%); format: functional; in short: as §2
# NIH3T3 = assay: Cytotoxicity against mouse NIH/3T3 cells; format: cell-based
# RKO [12] = assay: Induction of apoptosis in human RKO cells assessed as live cells at 50 uM after 24 hrs by Annexin V/propidium iodide staining based flow cytometry (reference value: 82.4%); format: functional
# [13] = target: T1, [Pyruvate dehydrogenase (acetyl-transferring)] kinase isozyme 4, mitochondrial (Homo sapiens, UniProt Q16654); assay: Inhibition of PDK4 in HEK293T cells assessed as reduction in PDHE1alpha phosphorylation at Ser-293 residue by measuring phosphorylated PDHE1alpha level at 10 uM after 24 hrs by Western blot analysis; format: cell-based
# T1 sequence (Q16654 whole entry, looked up): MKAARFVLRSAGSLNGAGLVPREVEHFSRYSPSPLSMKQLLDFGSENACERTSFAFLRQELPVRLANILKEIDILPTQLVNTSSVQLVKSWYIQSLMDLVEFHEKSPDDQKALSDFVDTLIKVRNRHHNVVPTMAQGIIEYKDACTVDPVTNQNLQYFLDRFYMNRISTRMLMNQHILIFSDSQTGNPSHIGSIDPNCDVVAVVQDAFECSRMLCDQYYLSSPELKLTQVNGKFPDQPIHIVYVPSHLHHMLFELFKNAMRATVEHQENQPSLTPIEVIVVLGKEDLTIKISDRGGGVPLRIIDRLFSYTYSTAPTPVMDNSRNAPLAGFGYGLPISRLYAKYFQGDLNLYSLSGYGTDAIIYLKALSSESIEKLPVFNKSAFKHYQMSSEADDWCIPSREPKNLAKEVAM
# In short: (§3)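 HEK293T cells grown in high-glucose DMEM with 10% FBS at 37 °C, 5% CO2. Medium renewed after 24 h, then cells exposed to compound for 24 h and lysed. 20 μg protein per lane Western blotted with antibodies to phospho-PDHE1α Ser232, Ser293 and Ser300 and to total PDHE1α. Band intensity quantified relative to control; triplicate.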
# [14] = target: RAC-alpha serine/threonine-protein kinase (Mus musculus) (UniProt P31750); assay: Increase in AKT phosphorylation at Ser-473 residue in mouse AML-12 cells at 10 uM after 24 hrs by Western blot analysis; format: cell-based
# Chain of RAC-alpha serine/threonine-protein kinase (Mus musculus) (P31750 whole entry): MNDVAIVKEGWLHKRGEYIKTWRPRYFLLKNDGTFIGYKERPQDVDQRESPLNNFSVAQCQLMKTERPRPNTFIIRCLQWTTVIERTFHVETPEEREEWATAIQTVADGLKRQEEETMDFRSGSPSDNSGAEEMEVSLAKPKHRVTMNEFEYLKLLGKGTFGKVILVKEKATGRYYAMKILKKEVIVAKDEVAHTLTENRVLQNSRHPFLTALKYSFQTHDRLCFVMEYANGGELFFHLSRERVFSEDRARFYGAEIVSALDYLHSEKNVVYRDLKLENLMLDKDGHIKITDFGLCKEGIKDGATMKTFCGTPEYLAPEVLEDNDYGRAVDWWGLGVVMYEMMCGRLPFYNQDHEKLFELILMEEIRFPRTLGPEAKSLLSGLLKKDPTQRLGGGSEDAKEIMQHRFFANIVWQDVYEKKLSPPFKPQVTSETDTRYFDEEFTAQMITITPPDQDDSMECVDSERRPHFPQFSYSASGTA
# In short: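 AML12 hepatocytes challenged with palmitate, then exposed to 10 μM compound or vehicle (5 mM DCA as reference) for 24 h; p-Akt read by Western blot of cell lysates.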
# HCT-116 [15] = assay: Inhibition of colony formation in human HCT116 cells at 10 to 50 […] after 7 days by crystal violet staining based assay; format: functional, cell-based
# In short: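 HCT116 and RKO cells seeded in 6-well plates and treated with compound for 7 days. Cells then fixed and stained with crystal violet to score colony formation.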
# RKO [16] = assay: Induction of apoptosis in human RKO cells after 24 hrs by Annexin V/propidium iodide staining based flow cytometry; format: functional, cell-based
# Mus musculus = assay: Antidiabetic activity in high-fat diet induced obese C57BL/6J mouse assessed as reduction in blood glucose level at 100 mg/kg, po administered for 1 week starting from week 4 post high fat diet followed by glucose challenge and measured up to 120 mins by IPGTT; format: functional, organism-based
# In short: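 Eight-week-old C57BL/6J mice were fed a high-fat diet (60% kcal fat, 0.5% cholesterol, 10% fructose) for 4 weeks. From week 4 they were dosed orally for 1 week (n = 6 per group), with sitagliptin 10 mg/kg as comparator. An intraperitoneal glucose tolerance test (1.5 g/kg glucose) followed, and the area under the curve was calculated.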
# [17] = target: T1, [Pyruvate dehydrogenase (acetyl-transferring)] kinase isozyme 4, mitochondrial; assay: Inhibition of PDK4 in HEK293T cells assessed as reduction in PDHE1alpha phosphorylation at Ser-300 residue by measuring phosphorylated PDHE1alpha level at 10 uM after 24 hrs by Western blot analysis; format: cell-based; in short: as §3
# HCT-116 [18] = assay: Cell cycle arrest in human HCT116 cells assessed as accumulation at S phase at 25 uM after 24 hrs propidium iodide staining based flow cytometry (reference value: 18%); format: functional; in short: as §2
# HCT-116 [19] = assay: Induction of apoptosis in human HCT116 cells assessed as early apoptotic cells at 25 uM after 24 hrs in presence of oxaliplatin by Annexin V/propidium iodide staining based flow cytometry (reference value: 7.31%); format: functional
# HCT-116 [20] = assay: Cell cycle arrest in human HCT116 cells assessed as accumulation at G2/M phase at 50 uM after 24 hrs propidium iodide staining based flow cytometry (reference value: 22.2%); format: functional; in short: as §2
# HCT-116 [21] = assay: Induction of apoptosis in human HCT116 cells assessed as necrotic cells at 25 uM after 24 hrs by Annexin V/propidium iodide staining based flow cytometry (reference value: 2.92%); format: functional
# RKO [22] = assay: Induction of apoptosis in human RKO cells assessed as increase in Bax expression at 10 to 50 uM after 24 hrs by Western blot analysis; format: functional, cell-based; in short: as §1
# [23] = Oral bioavailability in rat at 10 mg/kg; format: ADME, organism-based; conditions: in vivo
# HCT-116 [24] = assay: Cell cycle arrest in human HCT116 cells assessed as accumulation at sub-G1 phase at 25 uM after 24 hrs propidium iodide staining based flow cytometry (reference value: 17.8%); format: functional; in short: as §2
smiles,measurement,setting,value
Cl.O=C1c2ccccc2C(=O)c2c1cccc2-c1cnn(C2CCNCC2)c1,Activity,HCT-116 [1],Active
same,Activity,HCT-116 [2],14.9%
same,Activity,RKO [3],6%
same,Activity,RKO [4],2.7%
same,pIC50,CYP3A,4.44
same,Activity,RKO [5],13.8%
same,Activity,HCT-116 [6],7.1%
same,Activity,HCT-116 [7],29.1%
same,Activity,HCT-116 [8],21.8%
same,Activity,RKO [9],Active
same,Activity,HCT-116 [10],44.6%
same,Activity,RKO [11],18.1%
same,pIC50,NIH3T3,4.40
same,Activity,RKO [12],9.59%
same,fold change (FC),[13],0.18
same,Activity,[14],Active
same,inhibition,HCT-116 [15],Active
same,Activity,RKO [16],Dose-dependent effect
same,Activity,Mus musculus,Active
same,fold change (FC),[17],0.26
same,Activity,HCT-116 [18],11.4%
same,Activity,HCT-116 [19],7.7%
same,Activity,HCT-116 [20],5.3%
same,Activity,HCT-116 [21],19.6%
same,Activity,RKO [22],Active
same,bioavailability,[23],63.6%
same,Activity,HCT-116 [24],32.5%
